pIC50: −log10 of the molar value. Activity calls are given as the source filed them. The calls are words filed in the database; no cut-off is given here.
What was measured:
[1] = tested on: NCI-H1975; assay: Induction of apoptosis in human NCI-H1975 cells assessed as increase in total apoptotic cells at 1 uM measured after 72 hrs by Annexin V-FITC/PI staining double staining based flow cytometry analysis (Rvb= 3.86%); format: functional
[2] = tested on: NCI-H1975; assay: Induction of apoptosis in human NCI-H1975 cells assessed as increase in total apoptotic cells at 1 uM measured after 48 hrs by Annexin V-FITC/PI staining double staining based flow cytometry analysis (Rvb= 3.86%); format: functional
[3] = tested on: NCI-H1975; assay: Effect on cell cycle progression in human NCI-H1975 cells assessed a accumulation of cells at S phase at 4 uM measured after 24 hrs by RNase A/PI staining based flow cytometry analysis (Rvb= 52.06%); format: functional
[4] = tested on: NCI-H1975; assay: Induction of apoptosis in human NCI-H1975 cells assessed as increase in number of change in apoptotic morphology at 2 to 4 uM measured after 48 hrs by DAPI staining based fluorescence microscopic analysis; format: functional, cell-based; conditions: dose 2-4 µM
Procedure, shortened: (§1)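 H1975 cells were seeded at 2×10^5 per well and incubated 24 h, then exposed to 0, 2 or 4 μM for 48 h. Cells were PBS-washed, fixed in pre-cooled methanol at 4 °C for 10 min, and stained with DAPI in the dark. Nuclear morphology was imaged by fluorescence microscopy.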

[5] = tested on: NCI-H1975; assay: Effect on cell cycle progression in human NCI-H1975 cells assessed a accumulation of cells at G2/M phase at 4 uM measured after 24 hrs by RNase A/PI staining based flow cytometry analysis (Rvb= 5.78%); format: functional
[6] = tested on: NCI-H1975; assay: Effect on cell cycle progression in human NCI-H1975 cells assessed a accumulation of cells at G2/M phase at 2 uM measured after 24 hrs by RNase A/PI staining based flow cytometry analysis (Rvb= 5.78%); format: functional
[7] = tested on: NCI-H1975; assay: Effect on cell cycle progression in human NCI-H1975 cells assessed a accumulation of cells at S phase at 1 uM measured after 24 hrs by RNase A/PI staining based flow cytometry analysis (Rvb= 52.06%); format: functional
[8] = tested on: NCI-H1975; assay: Induction of apoptosis in human NCI-H1975 cells assessed as increase in total apoptotic cells at 4 uM measured after 72 hrs by Annexin V-FITC/PI staining double staining based flow cytometry analysis (Rvb= 3.86%); format: functional
[9] = tested on: PC-3; assay: Antiproliferative activity against human PC-3 cells assessed as inhibition of cell growth measured after 72 hrs by MTT assay; format: functional, cell-based; conditions: PC-3, 72 h
Procedure, shortened: (§2)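 Cells in log phase were seeded at 3000–5000 per well and cultured 24 h at 37 °C, then exposed to a range of compound concentrations in fresh medium for 72 h. MTT was added and incubated 4 h at 37 °C, formazan was dissolved in DMSO, and absorbance was read at 490 nm. IC50 was taken from survival rate, as mean ± SD of three independent experiments. Stocks were 10 mM in DMSO.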

[10] = tested on: NCI-H1975; assay: Induction of apoptosis in human NCI-H1975 cells assessed as increase in total apoptotic cells at 2 uM measured after 48 hrs by Annexin V-FITC/PI staining double staining based flow cytometry analysis (Rvb= 3.86%); format: functional
[11] = tested on: NCI-H1975; assay: Induction of apoptosis in human NCI-H1975 cells assessed as increase in total apoptotic cells at 2 uM measured after 72 hrs by Annexin V-FITC/PI staining double staining based flow cytometry analysis (Rvb= 3.86%); format: functional
[12] = tested on: GES1; assay: Cytotoxicity against human GES1 cells assessed as reduction in cell viability measured after 72 hrs by MTT assay; format: cell-based; conditions: GES1, 72 h; procedure, shortened: as §2
[13] = tested on: NCI-H1975; assay: Induction of apoptosis in human NCI-H1975 cells assessed as appearance of dense particles at 2 to 4 uM measured after 48 hrs by DAPI staining based fluorescence microscopic analysis; format: functional, cell-based; conditions: dose 2-4 µM; procedure, shortened: as §1
[14] = tested on: NCI-H1975; assay: Induction of apoptosis in human NCI-H1975 cells assessed as increase in Bax protein expression at 1 to 4 uM measured after 48 hrs by western blot analysis; format: functional, cell-based; conditions: dose 1-4 µM
Procedure, shortened: (§3)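 H1975 cells in dishes were incubated 24 h, then treated at 0, 1, 2 or 4 μM for 48 h. Cells were trypsinised and lysed in RIPA, and protein was quantified by BCA. Proteins were separated by SDS-PAGE, transferred to nitrocellulose, and blocked in 5% skim milk. Primary antibodies were applied overnight at 4 °C, then secondary (1:10000) for 2 h. Detection was by ECL, with GAPDH as control and densitometry.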

[15] = tested on: NCI-H1975; assay: Induction of apoptosis in human NCI-H1975 cells assessed as nucleus shrinkage at 2 to 4 uM measured after 48 hrs by DAPI staining based fluorescence microscopic analysis; format: functional, cell-based; conditions: dose 2-4 µM; procedure, shortened: as §1
[16] = tested on: NCI-H1975; assay: Induction of apoptosis in human NCI-H1975 cells assessed as increase in total apoptotic cells at 4 uM measured after 48 hrs by Annexin V-FITC/PI staining double staining based flow cytometry analysis (Rvb= 3.86%); format: functional
[17] = tested on: NCI-H1975; assay: Induction of apoptosis in human NCI-H1975 cells assessed as broken nucleus at 2 to 4 uM measured after 48 hrs by DAPI staining based fluorescence microscopic analysis; format: functional, cell-based; conditions: dose 2-4 µM; procedure, shortened: as §1
[18] = tested on: MCF7; assay: Antiproliferative activity against human MCF7 cells assessed as inhibition of cell growth measured after 72 hrs by MTT assay; format: functional, cell-based; conditions: MCF7, 72 h; procedure, shortened: as §2
[19] = tested on: NCI-H1975; assay: Effect on cell cycle progression in human NCI-H1975 cells assessed a accumulation of cells at S phase at 2 uM measured after 24 hrs by RNase A/PI staining based flow cytometry analysis (Rvb= 52.06%); format: functional
[20] = tested on: NCI-H1975; assay: Inhibition of colony formation in human NCI-H1975 cells at 4 uM measured after 9 days by crystal violet staining based microscopic analysis relative to control; format: functional; conditions: NCI-H1975, 216 h, time 9 day
Procedure, shortened: (§4)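 Log-phase cells were seeded at 1000 per well, incubated about 24 h, then exposed to 0, 1, 2 or 4 μM for 9 days. Cells were PBS-washed, fixed with ice-cold methanol for 30 min, and stained with crystal violet for 30 min. Plates were photographed and colonies examined by microscopy.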

[21] = tested on: NCI-H1975; assay: Induction of apoptosis in human NCI-H1975 cells assessed as increase in P53 expression at 1 to 4 uM measured after 48 hrs by western blot analysis; format: functional, cell-based; conditions: dose 1-4 µM; procedure, shortened: as §3
[22] = tested on: NCI-H1975; assay: Effect on cell cycle progression in human NCI-H1975 cells assessed a accumulation of cells at G1 phase at 4 uM measured after 24 hrs by RNase A/PI staining based flow cytometry analysis (Rvb= 42.16%); format: functional
[23] = tested on: NCI-H1975; assay: Effect on cell cycle progression in human NCI-H1975 cells assessed a accumulation of cells at G1 phase at 2 uM measured after 24 hrs by RNase A/PI staining based flow cytometry analysis (Rvb= 42.16%); format: functional
[24] = tested on: MGC-803; assay: Antiproliferative activity against human MGC-803 cells assessed as inhibition of cell growth measured after 72 hrs by MTT assay; format: functional, cell-based; conditions: MGC-803, 72 h; procedure, shortened: as §2
[25] = Selectivity index, ratio of IC50 for cytotoxicity against human GES1 cells to IC50 for antiproliferative activity against human NCI-H1975 cells; format: toxicity, cell-based; conditions: GES1 cells versus NCI-H1975 cells, read-out: Ratio IC50
Procedure, shortened: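 Ratio of GES-1 IC50 to H1975 IC50. Both came from the 72 h MTT assay, with IC50 as the mean ± SD of three separate experiments.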

[26] = tested on: NCI-H1975; assay: Effect on cell cycle progression in human NCI-H1975 cells assessed a accumulation of cells at G1 phase at 1 uM measured after 24 hrs by RNase A/PI staining based flow cytometry analysis (Rvb= 42.16%); format: functional
[27] = tested on: NCI-H1975; assay: Induction of apoptosis in human NCI-H1975 cells assessed as down regulation of Bcl-2 expression at 1 to 4 uM measured after 48 hrs by western blot analysis; format: functional, cell-based; conditions: dose 1-4 µM; procedure, shortened: as §3
[28] = tested on: NCI-H1975; assay: Inhibition of colony formation in human NCI-H1975 cells measured after 9 days by crystal violet staining based microscopic analysis; format: functional, cell-based; conditions: time 9.0 day; procedure, shortened: as §4
[29] = tested on: NCI-H1975; assay: Effect on cell cycle progression in human NCI-H1975 cells assessed a accumulation of cells at G2/M phase at 1 uM measured after 24 hrs by RNase A/PI staining based flow cytometry analysis (Rvb= 5.78%); format: functional
[30] = tested on: NCI-H1975; assay: Antiproliferative activity against human NCI-H1975 cells assessed as inhibition of cell growth measured after 72 hrs by MTT assay; format: functional, cell-based; conditions: NCI-H1975, 72 h; procedure, shortened: as §2

With `FC(F)(F)c1ccc(CSc2nc(Sc3nncs3)cc(C(F)(F)F)n2)cc1` the Activity [1] was 7.7%, the Activity [2] was 5.04% and the Activity [3] was 44.55%. The Activity [4] was “Active”, the Activity [5] was 30.39% and the Activity [6] was 21.28%. The Activity [7] was 51.84%, the Activity [8] was 29.08% and the pIC50 [9] was 5.10. The Activity [10] was 11.13%, the Activity [11] was 17.31% and the pIC50 [12] was 4.43. For the same compound, the Activity [13] was “Active”, the Activity [14] was “Active” and the Activity [15] was “Active”. The Activity [16] was 16.68%, the Activity [17] was “Active” and the pIC50 [18] was 5.06. For the same compound, the Activity [19] was 47.56%, the inhibition at 4 µM [20] was 90% and the Activity [21] was “Active”. For the same compound, the Activity [22] was 25.06%, the Activity [23] was 31.16% and the pIC50 [24] was 4.96. For the same compound, the selectivity ratio [25] was 16.5, the Activity [26] was 34.53% and the Activity [27] was “Active”. The inhibition [28] was “Dose-Dependent Effect”, the Activity [29] was 13.63% and the pIC50 [30] was 5.64.

— ChEMBL document CHEMBL5030525, “Design, synthesis and antitumor activity evaluation of trifluoromethyl-substituted pyrimidine derivatives” (Bioorg Med Chem Lett, 2021)
